Data on 21 compounds can be found in ChEMBL document CHEMBL1134438, “Stepwise modulation of neurokinin-3 and neurokinin-2 receptor affinity and selectivity in quinoline tachykinin receptor antagonists” (J Med Chem, 2001).

One assay concerns the target Mu-type opioid receptor (Homo sapiens, UniProt P35372). Put plainly: Binding affinity towards human mu-opioid receptors in CHO (Chinese hamster ovary) cell lines. Type of assay: cell-based. Summed up: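 CHO cells stably expressing hMOR grown in serum-free suspension culture; membranes made by hypotonic lysis in 10 mM potassium phosphate pH 7.2 with 3 mM MgCl2. Binding run in triplicate at 10 µg/mL protein with 0.4-0.5 nM radioligand for 60 min at 30 °C. Nonspecific binding defined with 10 µM naloxone; filtration and scintillation counting. Duplicate concentration-response curves, n = 3-5 for potent compounds.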

The target in assay [1] is T1, Neuromedin-K receptor (Homo sapiens, UniProt P29371).
T1 sequence (P29371 whole entry): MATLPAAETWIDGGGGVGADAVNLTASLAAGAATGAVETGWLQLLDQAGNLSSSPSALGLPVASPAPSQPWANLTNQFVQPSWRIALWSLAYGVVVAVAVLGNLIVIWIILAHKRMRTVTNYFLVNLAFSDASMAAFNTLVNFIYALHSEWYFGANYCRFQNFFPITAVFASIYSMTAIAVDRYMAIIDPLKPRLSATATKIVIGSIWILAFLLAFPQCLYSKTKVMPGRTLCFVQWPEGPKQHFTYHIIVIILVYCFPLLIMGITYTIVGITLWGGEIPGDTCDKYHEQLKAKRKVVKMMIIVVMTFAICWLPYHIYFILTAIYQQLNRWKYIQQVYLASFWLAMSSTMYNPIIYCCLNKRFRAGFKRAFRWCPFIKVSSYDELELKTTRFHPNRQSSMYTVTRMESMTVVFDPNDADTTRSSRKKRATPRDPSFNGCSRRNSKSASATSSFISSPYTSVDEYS
The assay is described as follows: Displacement of [125 I]-[MePhe]-NKB binding to hNK-3-CHO (Chinese hamster ovary) membranes. Summed up: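 hNK-3-CHO crude membranes (~15 µg protein) were incubated with 0.15 nM [125I]-[MePhe7]-NKB in 50 mM Tris pH 7.4, 4 mM MnCl2, 1 µM phosphoramidon, 0.1% ovalbumin for 90 min at 25 °C. Filtered through BSA-presoaked GF/C, then scintillation counted. Nonspecific binding defined with 0.5 µM cold [MePhe7]-NKB. Ki from IC50 by Cheng-Prusoff; duplicates, n = 3-5.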

Assay [2] can be described thus: Selectivity ratio (hNK-2/hNK-3) of the compound.
In assay [3] the target is T2, Substance-K receptor (Homo sapiens, UniProt P21452).
T2 sequence (P21452 whole entry): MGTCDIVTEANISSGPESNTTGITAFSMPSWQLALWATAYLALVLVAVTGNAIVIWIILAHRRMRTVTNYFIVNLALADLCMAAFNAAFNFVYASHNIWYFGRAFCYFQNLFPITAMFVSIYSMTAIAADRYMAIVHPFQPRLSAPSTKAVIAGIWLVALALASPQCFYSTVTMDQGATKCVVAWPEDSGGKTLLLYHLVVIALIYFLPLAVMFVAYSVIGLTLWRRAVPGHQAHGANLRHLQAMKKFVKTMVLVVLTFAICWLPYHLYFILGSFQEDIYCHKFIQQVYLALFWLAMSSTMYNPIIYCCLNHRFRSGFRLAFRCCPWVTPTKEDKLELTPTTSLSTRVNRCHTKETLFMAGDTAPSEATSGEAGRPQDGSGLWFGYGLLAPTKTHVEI
The assay is described as follows: Displacement of [125 I]-NKA binding to tachykinin receptor 2 in CHO membranes. It is filed as cell membranes. Summed up:
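hNK-2-CHO crude membranes (~10 µg protein) were incubated with 0.15 nM [125I]-NKA for 90 min at 25 °C in Tris pH 7.4 buffer containing MnCl2, phosphoramidon and ovalbumin. Filtered through GF/C soaked in 0.1% PEI. Nonspecific binding defined with 0.5 µM cold NKA. Ki from IC50 by Cheng-Prusoff; duplicate curves, n = 3-5.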

Assay [4] addresses T2, Substance-K receptor. Put plainly: Cellular functional antagonistic activity against NKA-induced [Ca2+] mobilization in HEK cells stably expressing the tachykinin receptor 2. Particulars: read-out: pA2 (converted).
The target of assay [5] is T3, Neuromedin-K receptor (Homo sapiens) (UniProt P29371).
T3 sequence (whole entry): T1 sequence (P29371 whole entry)
The assay is described as follows: (§1) Cellular functional antagonistic activity against NKB-induced [Ca2+] mobilization in HEK cells stably expressing the hNK-3 receptor. Type of assay: cell-based. Particulars: HEK293.

Assay [6] has as its target T4, Substance-K receptor (Homo sapiens) (UniProt P21452).
T4 sequence (whole entry): T2 sequence (P21452 whole entry)
Put plainly: Cellular functional antagonistic activity against NKA-induced [Ca2+] mobilization in HEK cells stably expressing the tachykinin receptor 2. Particulars: HEK293.

In assay [7] the target is T1, Neuromedin-K receptor. The description is as §1. Type of assay: cell-based, HEK293. Particulars: read-out: pA2 (converted).

pKi: −log10 of the molar value. Where only a bound is given, the exact number is not on record here.

Chain of Mu-type opioid receptor (P35372 whole entry): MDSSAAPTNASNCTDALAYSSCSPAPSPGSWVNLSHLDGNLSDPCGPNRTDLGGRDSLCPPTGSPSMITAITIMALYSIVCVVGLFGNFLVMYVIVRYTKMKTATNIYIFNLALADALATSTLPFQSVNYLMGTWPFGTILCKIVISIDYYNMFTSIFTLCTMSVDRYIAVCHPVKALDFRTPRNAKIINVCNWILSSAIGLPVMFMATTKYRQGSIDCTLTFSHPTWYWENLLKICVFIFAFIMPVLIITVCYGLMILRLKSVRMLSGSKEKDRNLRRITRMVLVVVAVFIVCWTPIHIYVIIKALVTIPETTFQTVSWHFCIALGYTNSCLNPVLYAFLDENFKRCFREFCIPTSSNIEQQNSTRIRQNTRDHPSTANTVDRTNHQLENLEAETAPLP

As to `CC[C@H](NC(=O)c1c(CN2CCN(C3CCCCC3)CC2)c(-c2ccccc2)nc2ccccc12)c1ccccc1`, the values for the pKi on Mu-type opioid receptor, on Neuromedin-K receptor [1] and at Substance-K receptor [3] were 7.80, 8.92 and 8.80, respectively. Further, the Ratio in assay [2] worked out at 1.3.
On to `C[C@H](NC(=O)c1c(CN2CCOCC2)c(-c2ccccc2)nc2ccccc12)C1CCCCC1`, for which the pKi (in general, the negative decadic logarithm of the Ki, by convention in mol/L) at Mu-type opioid receptor is below 5.60; at Neuromedin-K receptor [1] it was 8.34; at Substance-K receptor [3], 8.21. In assay [2], the Ratio amounted to 1.3.
Consider `CC(C)C(C)NC(=O)c1c(CN2CCN(C(C)C)CC2)c(-c2ccccc2)nc2ccccc12` (centres undefined), for which the figures for the pKi on Neuromedin-K receptor [1] and at Substance-K receptor [3] were 6.34 and 8.04, respectively. Further, the Ratio in assay [2] turned out to be 0.02.
Take `C[C@H](NC(=O)c1c(CN2CCNCC2)c(-c2ccccc2)nc2ccccc12)C1CCCCC1`: the pKi is 6.76 on Mu-type opioid receptor, 8.47 at Neuromedin-K receptor [1] and 8.62 at Substance-K receptor [3]. In addition, the Ratio in assay [2] is 0.7.
For `CC[C@H](NC(=O)c1c(CN2CCNCC2)c(-c2ccccc2)nc2ccccc12)c1ccccc1` the same measures were 6.69, 8.33, 7.65 and 4.7.
Regarding `C[C@H](NC(=O)c1c(CN2CCC(N3CCOCC3)CC2)c(-c2ccccc2)nc2ccccc12)C1CCCCC1`, the pKi on Mu-type opioid receptor was below 5.60; at Neuromedin-K receptor [1], 9.10; on Substance-K receptor [3] it was 9.10. Further, the Ratio in assay [2] was determined as 1.
For `CC(C)[C@H](NC(=O)c1c(CN2CCN(C(C)C)CC2)c(-c2ccccc2)nc2ccccc12)c1ccccc1`, the figures for the pKi on Mu-type opioid receptor, at Neuromedin-K receptor [1] and at Substance-K receptor [3] were 6.92, 8.92 and 8.82, respectively. Moreover, the Ratio in assay [2] is 1.2.
For the compound `CC[C@H](NC(=O)c1c(CN(C)C)c(-c2ccccc2)nc2ccccc12)c1ccccc1`, the negative-log Ki (pKi) is 5.77 on Mu-type opioid receptor, 8.66 on Neuromedin-K receptor [1] and 6.76 on Substance-K receptor [3]. Also, the Ratio in assay [2] worked out at 78.
Consider `CC[C@H](NC(=O)c1c(CN2CCCCC2)c(-c2ccccc2)nc2ccccc12)c1ccccc1`, for which the negative logarithm of the Ki (pKi) was below 5.60 on Mu-type opioid receptor, 8.15 on Neuromedin-K receptor [1] and 6.56 on Substance-K receptor [3]. The Ratio in assay [2] came to 39.
As to `CC[C@H](NC(=O)c1c(O)c(-c2ccccc2)nc2ccccc12)c1ccccc1` [TALNETANT], the pKi at Mu-type opioid receptor is 5.73.
For `CC(C)N1CCN(Cc2c(-c3ccccc3)nc3ccccc3c2C(=O)N[C@@H](C)C2CCCCC2)CC1`, the pKi is 6.71 at Mu-type opioid receptor, 8.72 on Neuromedin-K receptor [1] and 9.15 at Substance-K receptor [3]. For the same compound, in assay [2], the Ratio turned out to be 0.4.
For `C[C@H](NC(=O)c1c(CN2CCC(N3CCCCC3)CC2)c(-c2ccccc2)nc2ccccc12)C(C)(C)C` the same measures were at most 5.70, 6.71, 9.00 and 0.005.
The like results for `CC(C)C(=O)N1CCN(Cc2c(-c3ccccc3)nc3ccccc3c2C(=O)N[C@@H](C)C2CCCCC2)CC1` were, in that order, below 5.60, 8.85, 8.92 and 0.9.
For `C[C@H](NC(=O)c1c(CN2CCC(N3CCCCC3)CC2)c(-c2ccccc2)nc2ccccc12)C1CCCCC1`, the Kb on Substance-K receptor [4] is 10 nM; in assay [5], 2.6 nM; in assay [6], 9.9 nM; at Neuromedin-K receptor [7] it was 2 nM. Moreover, the results for the pKi on Mu-type opioid receptor, at Neuromedin-K receptor [1] and at Substance-K receptor [3] were 5.88, 8.77 and 9.22, respectively. Besides, in assay [2], the Ratio was 0.3.
For `CC(C)[C@H](NC(=O)c1c(CN(C)C)c(-c2ccccc2)nc2ccccc12)c1ccccc1`, the pKi is below 5.60 at Mu-type opioid receptor and 7.29 at Substance-K receptor [3]. The Ratio in assay [2] worked out at 16.
On Mu-type opioid receptor, `CC[C@H](NC(=O)c1c(CN2CCN(C(C)C)CC2)c(-c2ccccc2)nc2ccccc12)c1ccccc1` had a negative-log Ki (pKi) of 7.01. In addition, the Ratio in assay [2] was determined as 3.1.
For the compound `CC(C)NC(=O)c1c(CN2CCN(C(C)C)CC2)c(-c2ccccc2)nc2ccccc12`, the pKi is below 4.92 at Neuromedin-K receptor [1] and 6.09 at Substance-K receptor [3]. In assay [2], the Ratio was below 0.1.
For `CC(C)N1CCN(Cc2c(-c3ccccc3)nc3ccccc3c2C(=O)NC2CCCCC2)CC1`, the pKi was 6.65 at Mu-type opioid receptor, 5.90 on Neuromedin-K receptor [1] and 8.38 at Substance-K receptor [3]. In addition, the Ratio in assay [2] was found to be 0.003.
Turning to `CC[C@H](NC(=O)c1c(CN2CCC(N3CCCCC3)CC2)c(-c2ccccc2)nc2ccccc12)c1ccccc1`, the negative logarithm of the Ki (pKi) was 6.04 at Mu-type opioid receptor, 8.82 at Neuromedin-K receptor [1] and 8.34 on Substance-K receptor [3]. Further, the Ratio in assay [2] is 3.1.
Regarding `CCC(CC)NC(=O)c1c(CN2CCN(C(C)C)CC2)c(-c2ccccc2)nc2ccccc12`, the negative logarithm of the Ki (pKi) at Neuromedin-K receptor [1] is 5.92; on Substance-K receptor [3], 7.73. Besides, the Ratio in assay [2] came out at 0.015.
On to `C[C@H](NC(=O)c1c(CN2CCC(N)CC2)c(-c2ccccc2)nc2ccccc12)C1CCCCC1`, for which the pKi on Mu-type opioid receptor is 5.75; on Neuromedin-K receptor [1], 7.51; at Substance-K receptor [3], 7.48. For the same compound, the Ratio in assay [2] turned out to be 1.1.
